Data as given in paper PMC9250355 (Molecular Biology of the Cell, 2022).

B1: GST-Cdc15C1 (residues 600–end) (domain or fragment)
chain: MRRRQSTSVDDEAPVSLSKTSSSTRLNGLGYHSRNTSIASDIDGVPKKSTLGAPPAAHTSAQMQRMSNSFASQTKQVFGEQRTENSARESLRHSRSNMSRSPSPMLSRRSSTLRPSFERSASSLSVRQSDVVSPAPSTRARGQSVSGQQRPSSSMSLYGEYNKSQPQLSMQRSVSPNPLGPNRRSSSVLQSQKSTSSNTSNRNNGGYSGSRPSSEMGHRYGSMSGRSMRQVSQRSTSRARSPEPTNRNSVQSKNVDPRATFTAEGEPILGYVIALYDYQAQIPEEISFQKGDTLMVLRTQEDGWWDGEIINVPNSKRGLFPSNFVQTV

Tests used:
[1] = test system: S. pombe strains (pxl1 wild type and pxl1 mutants); assay: Serial dilution growth assay in the presence of LatA; format: cell-based; conditions: low-dose LatA (0.20 μM), 32°C
Outline: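 Strains were grown in liquid YE at 25°C. Three 10-fold serial dilutions starting at 4 × 10^6 cells/ml were spotted on YE agar containing 0.20 µM LatA or DMSO. Plates were incubated at 32°C for 2–5 d, then colonies were imaged by scanner.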

[2] = target: Pxl1 PxxP^6 peptide (residues 177–188), biotin-labeled (S. pombe)

Molecule	sensitivity of pxl1 mutants to LatA [1]	Kd [2] [nM]
C/C1=C/C(=O)O[C@@H]2C[C@@H](CC[C@H](C)/C=C\C=C\CC1)O[C@@](O)([C@@H]1CSC(=O)N1)C2 [LatA, latrunculin A]	no evidence of sensitivity	
B1		1900
